Data: ChEMBL document CHEMBL3763095, “Naphtho[1',2':4,5]imidazo[1,2-a]pyridine-5,6-diones: Synthesis, enzymatic reduction and cytotoxic activity” (Bioorg Med Chem Lett, 2016)
Values after ≈ are worked out from the molar mass of the structure shown.

Assays:
[1] = Cytotoxicity against NQO1-deficient human HL60 cells assessed as cell viability after 24 hrs by MTT assay; type: cell-based, HL-60; conditions: read-out: LC50
In short: (§1)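 Cells exposed to the quinones for 24 h, then survival read by MTT assay. Viability expressed as percent of solvent-treated control cells. LC50 (concentration causing 50% lethal effect) obtained from logistic dose-response curves.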

A549 [2] = assay: Cytotoxicity against human A549 cells expressing NQO1 assessed as cell viability after 24 hrs by MTT assay; type: functional; conditions: A549, 24 h, read-out: LC50 (the source's name); in short: as §1
MCF7 [3] = assay: Cytotoxicity against human MCF7 cells expressing NQO1 assessed as cell viability after 24 hrs by MTT assay; type: functional; conditions: MCF7, 24 h, read-out: LC50 (the source's name); in short: as §1
Staphylococcus aureus = assay: Antibacterial activity against Staphylococcus aureus ATCC 25923 after 16 hrs by two-fold microdillution method; type: functional; conditions: ATCC 25923, 16 h
MCF7 [4] = assay: Ratio of LC50 for human MCF7 cells expressing NQO1 in presence of NQO1 inhibitor dicoumarol to LC50 for human A549 cells expressing NQO1 in absence of NQO1 inhibitor dicoumarol; type: functional
A549 [5] = assay: Ratio of LC50 for human A549 cells expressing NQO1 in presence of NQO1 inhibitor dicoumarol to LC50 for human A549 cells expressing NQO1 in absence of NQO1 inhibitor dicoumarol; type: functional

Question: Which results are given for `O=C1C(=O)c2c(nc3ccc4ccccc4n23)-c2ccccc21`?
Answer: CC50 at 24 h [1]: > 15000 nM; CC50 (A549 [2]): > 15000 nM; CC50 (MCF7 [3]): > 15000 nM

Question: Which CC50 at 24 h [1] does the source give for `Cc1ccn2c3c(nc2c1)-c1ccccc1C(=O)C3=O` here?
Answer: Its CC50 at 24 h is greater than 15000 nM.

Question: What about the MIC (Staphylococcus aureus) of the same molecule?
Answer: Its MIC is 15.2 µM (≈ 3.99 µg/mL).

Question: What about the CC50 (A549 [2]) of the same molecule?
Answer: Its CC50 is 1500 nM.

Question: What about the CC50 (MCF7 [3]) of the same molecule?
Answer: The CC50 was 1250 nM.

Question: What does the source list for `O=C1C(=O)c2c(nc3ncccn23)-c2ccccc21`?
Answer: CC50 at 24 h [1]: > 15000 nM; MIC (Staphylococcus aureus): 8 µM (≈ 1.99 µg/mL); CC50 (A549 [2]): 1600 nM; CC50 (MCF7 [3]): 800 nM

Question: For `O=C1C(=O)c2c(nc3ccccn23)-c2ccc([N+](=O)[O-])cc21`, which CC50 at 24 h [1] is on record?
Answer: Its CC50 at 24 h is greater than 15000 nM.

Question: What about the CC50 (A549 [2]) of the same molecule?
Answer: Its CC50 is 120 nM.

Question: What about the RatioLC50 (MCF7 [4]) of the same molecule?
Answer: Its RatioLC50 is 3.6.

Question: And the CC50 (MCF7 [3])?
Answer: The CC50 was 280 nM.

Question: And the RatioLC50 (A549 [5])?
Answer: Its RatioLC50 is 3.3.

Question: With `Cc1cccn2c3c(nc12)-c1ccccc1C(=O)C3=O` as the molecule, how does the CC50 at 24 h [1] read?
Answer: The CC50 at 24 h was greater than 15000 nM.

Question: And the MIC (Staphylococcus aureus)?
Answer: The MIC was 15.2 µM (≈ 3.99 µg/mL).

Question: What about the CC50 (A549 [2]) of the same molecule?
Answer: Its CC50 is 3400 nM.

Question: What about the CC50 (MCF7 [3]) of the same molecule?
Answer: The CC50 was 1700 nM.

Question: What does the source list for `O=C1C(=O)c2c(nc3ccc(Cl)cn23)-c2ccccc21`?
Answer: CC50 at 24 h [1]: 10000 nM; MIC (Staphylococcus aureus): 7 µM (≈ 1.98 µg/mL); CC50 (A549 [2]): 2060 nM; CC50 (MCF7 [3]): 3410 nM

Question: For `O=C1C(=O)c2c(nc3ccc(F)cn23)-c2ccccc21`, which CC50 at 24 h [1] is on record?
Answer: Its CC50 at 24 h is 13000 nM.

Question: What about the MIC (Staphylococcus aureus) of the same molecule?
Answer: The MIC was 15 µM (≈ 3.99 µg/mL).

Question: And the CC50 (A549 [2])?
Answer: Its CC50 is 2030 nM.

Question: What about the CC50 (MCF7 [3]) of the same molecule?
Answer: Its CC50 is 1320 nM.

Question: Which MIC (Staphylococcus aureus) does the source give for `CC1(C)S[C@@H]2[C@H](NC(=O)[C@H](N)c3ccc(O)cc3)C(=O)N2[C@H]1C(=O)O` [AMOXICILLIN] here?
Answer: Its MIC is 0.3 µM (≈ 0.11 µg/mL).

Question: What does the source list for `O=C1C(=O)c2c(nc3ccc(Br)cn23)-c2ccccc21`?
Answer: CC50 at 24 h [1]: > 15000 nM; MIC (Staphylococcus aureus): 6.1 µM (≈ 2 µg/mL); CC50 (A549 [2]): 3930 nM; CC50 (MCF7 [3]): 1390 nM

Question: With `Cc1ccc2nc3c(n2c1)C(=O)C(=O)c1ccccc1-3` as the molecule, how does the CC50 at 24 h [1] read?
Answer: The CC50 at 24 h was greater than 15000 nM.

Question: And the MIC (Staphylococcus aureus)?
Answer: The MIC was 15.2 µM (≈ 3.99 µg/mL).

Question: And the CC50 (A549 [2])?
Answer: Its CC50 is 8340 nM.

Question: What about the CC50 (MCF7 [3]) of the same molecule?
Answer: Its CC50 is 3940 nM.

Question: Which MIC (Staphylococcus aureus) does the source give for `CN[C@@H]1[C@H](O[C@H]2[C@H](O[C@H]3[C@H](O)[C@@H](O)[C@H](N=C(N)N)[C@@H](O)[C@@H]3N=C(N)N)O[C@@H](C)[C@]2(O)C=O)O[C@@H](CO)[C@H](O)[C@H]1O` [STREPTOMYCIN] here?
Answer: Its MIC is 5.4 µM (≈ 3.14 µg/mL).

Question: With `COc1ccc2nc3c(n2c1)C(=O)C(=O)c1ccccc1-3` as the molecule, how does the CC50 at 24 h [1] read?
Answer: Its CC50 at 24 h is greater than 15000 nM.

Question: What about the MIC (Staphylococcus aureus) of the same molecule?
Answer: The MIC was 14.3 µM (≈ 3.98 µg/mL).

Question: And the CC50 (A549 [2])?
Answer: Its CC50 is 3350 nM.

Question: And the CC50 (MCF7 [3])?
Answer: The CC50 was 2100 nM.

Question: What does the source list for `O=C1C(=O)c2c(nc3ccc([N+](=O)[O-])cn23)-c2ccccc21`?
Answer: CC50 at 24 h [1]: > 15000 nM; CC50 (A549 [2]): 2300 nM; CC50 (MCF7 [3]): 1700 nM

Question: For `O=C1C(=O)c2c(nc3ccc(C(F)(F)F)cn23)-c2ccccc21`, which CC50 at 24 h [1] is on record?
Answer: Its CC50 at 24 h is greater than 15000 nM.

Question: And the MIC (Staphylococcus aureus)?
Answer: Its MIC is 6.3 µM (≈ 1.99 µg/mL).

Question: What about the CC50 (A549 [2]) of the same molecule?
Answer: Its CC50 is 900 nM.

Question: And the CC50 (MCF7 [3])?
Answer: The CC50 was 3780 nM.

Question: What does the source list for `COc1cccc2c1C(=O)c1c(O)c3c(c(O)c1C2=O)C[C@@](O)(C(=O)CO)C[C@@H]3O[C@H]1C[C@H](N)[C@H](O)[C@H](C)O1` [DOXORUBICIN]?
Answer: CC50 at 24 h [1]: 370 nM; CC50 (A549 [2]): 1170 nM; CC50 (MCF7 [3]): 1560 nM

Question: Which results are given for `O=C1C(=O)c2c(nc3ccccn23)-c2ccccc21`?
Answer: CC50 at 24 h [1]: > 15000 nM; MIC (Staphylococcus aureus): 16.1 µM (≈ 4 µg/mL); CC50 (A549 [2]): 670 nM; RatioLC50 (MCF7 [4]): 2.3; CC50 (MCF7 [3]): 510 nM; RatioLC50 (A549 [5]): 3.1
